Measurements taken from ChEMBL document CHEMBL1123499, “Synthesis, saludiuretic, and antihypertensive activity of 6,7-disubstituted 1(2H)- and 3,4-dihydro-1(2H)-phthalazinones” (1986).

How the values were obtained:
[1] = species on record: Rattus norvegicus; assay: Saluretic activity in rats after 0-5 hours, as sodium ion concentration in urine; assay type: functional
How it was run: (§1)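 Male Sabra rats (170-200 g), fasted 18 h, dosed orally 50 mg/kg in saline at 25 mL/kg, eight per compound, two per metabolic cage, no food or water. Urine collected 5 and 24 h after dosing and centrifuged. Chloride titrated with Hg(NO3)2/diphenylcarbazone after HNO3 acidification; Na+ and K+ by atomic absorption.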

[2] = species on record: Rattus norvegicus; assay: Saluretic activity in rats after 5-24 hours, as chloride ion concentration in urine; assay type: functional; how it was run: as §1
[3] = species on record: Rattus norvegicus; assay: Diuretic activity in rats at time intervals of 5-24 hours; assay type: functional, Urine
How it was run: (§2)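 Male Sabra rats (170-200 g), starved 18 h, given 50 mg/kg by stomach tube in saline (25 mL/kg load), eight per compound, saline and furosemide controls run alongside. Held two per metabolic cage at 22 °C without food or water. Urine volume measured at 5 and 24 h collections.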

[4] = species on record: Rattus norvegicus; assay: Saluretic activity in rats after 5-24 hours, as sodium ion concentration in urine; assay type: functional; how it was run: as §1
[5] = species on record: Rattus norvegicus; assay: Saluretic activity in rats after 0-5 hours, as chloride ion concentration in urine; assay type: functional; how it was run: as §1
[6] = species on record: Rattus norvegicus; assay: Saluretic activity in rats after 5-24 hours, as potassium ion concentration in urine; assay type: functional; how it was run: as §1
[7] = species on record: Rattus norvegicus; assay: Saluretic activity in rats after 0-24 hours, as chloride ion concentration in urine; assay type: functional; how it was run: as §1
[8] = species on record: Rattus norvegicus; assay: Diuretic activity in rats at time intervals of 0-5 hours; assay type: functional, Urine; how it was run: as §2
[9] = species on record: Rattus norvegicus; assay: Saluretic activity in rats after 0-5 hours, as potassium ion concentration in urine; assay type: functional; how it was run: as §1
[10] = species on record: Rattus norvegicus; assay: Diuretic activity in rats at time intervals of 0-24 hours; assay type: functional, Urine; how it was run: as §2
[11] = species on record: Rattus norvegicus; assay: Saluretic activity in rats after 0-24 hours, as sodium ion concentration in urine; assay type: functional; how it was run: as §1
[12] = species on record: Rattus norvegicus; assay: Saluretic activity in rats after 0-24 hours, as potassium ion concentration in urine; assay type: functional; how it was run: as §1
[13] = species on record: Rattus norvegicus; assay: Saluretic activity in rats after 0-5 hours, as ratio of Na+/K+ ion concentration in urine; assay type: functional; how it was run: as §1
[14] = species on record: Rattus norvegicus; assay: Saluretic activity in rats after 5-24 hours, as ratio of Na+/K+ ion concentration in urine; assay type: functional; how it was run: as §1
[15] = species on record: Rattus norvegicus; assay: Saluretic activity in rats after 0-24 hours, as ratio of Na+/K+ ion concentration in urine; assay type: functional; how it was run: as §1
[16] = species on record: Rattus norvegicus; assay: Compound was tested for antihypertensive activity in rat after 1 hr postdose; assay type: functional
How it was run: (§3)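 DOCA/saline hypertensive Sprague-Dawley rats (250-350 g), six per group, given 10 mg/kg doca s.c. daily with saline until systolic BP reached 170 mmHg (usually 3-4 weeks). Oral 25 mg/kg in 5 mL/kg 1% methylcellulose. Systolic BP by tail-cuff before and 1, 4, 24 h after; drop reported as mean ± SD.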

[17] = species on record: Rattus norvegicus; assay: Compound was tested for antihypertensive activity in rat after 24 hr postdose; assay type: functional; how it was run: as §3
[18] = species on record: Rattus norvegicus; assay: Compound was tested for antihypertensive activity in rat after 4 hr postdose; assay type: functional; how it was run: as §3

Row | SMILES | Saluretic activity [1] [m equiv kg-1] | Saluretic activity [2] [m equiv kg-1] | Diuretic activity [3] [mL] | Saluretic activity [4] [m equiv kg-1] | Saluretic activity [5] [m equiv kg-1] | Saluretic activity [6] [m equiv kg-1] | Saluretic activity [7] [m equiv kg-1] | Diuretic activity [8] [mL] | Saluretic activity [9] [m equiv kg-1] | Diuretic activity [10] [mL] | Saluretic activity [11] [m equiv kg-1] | Saluretic activity [12] [m equiv kg-1] | Ratio [13] | Ratio [14] | Ratio [15] | Decrease in blood pressure [16] [mmHg] | Decrease in blood pressure [17] [mmHg] | Decrease in blood pressure [18] [mmHg]
1 | NS(=O)(=O)c1cc2c(O)nncc2cc1Sc1ccccc1 | 2.9 | 4.47 | 4.7 | 4.97 | 3.97 | 4.25 | 8.44 | 2.9 | 1.45 | 7.6 | 7.87 | 5.7 | 2 | 1.17 | 1.38 | – | – | –
2 | NS(=O)(=O)c1cc2c(cc1Cl)C(=O)N(c1cccc(C(F)(F)F)c1)NC2 | 1.26 | 6.66 | 4.5 | 5.6 | 2.07 | 3.84 | 8.73 | 1.6 | 0.69 | 6.1 | 6.86 | 4.53 | 1.82 | 1.46 | 1.51 | – | – | –
3 | Cn1ncc2cc(S(N)(=O)=O)c(Sc3ccccc3)cc2c1=O | 2.05 | 5.98 | 3.8 | 6.55 | 2.33 | 3.42 | 8.31 | 2.1 | 1.2 | 5.9 | 8.6 | 4.62 | 1.7 | 1.92 | 1.86 | – | – | –
4 | NS(=O)(=O)c1cc2c(cc1Cl)CNN(c1cccc(C(F)(F)F)c1)C2=O | 6.17 | 4.69 | 6.7 | 4.9 | 7.91 | 3.42 | 12.6 | 4.9 | 1.99 | 11.6 | 11.07 | 5.41 | 3.1 | 1.43 | 2.05 | – | – | –
5 | NS(=O)(=O)c1cc2cnn(-c3cccc(C(F)(F)F)c3)c(=O)c2cc1Cl | 0.82 | – | 4 | – | – | 4.67 | – | 0.9 | 0.49 | 4.9 | 7.41 | 5.16 | 1.66 | 1.41 | 1.44 | 35.6 | 27.7 | 54
6 | NS(=O)(=O)c1cc2c(cc1Cl)N=CNS2(=O)=O [CHLOROTHIAZIDE] | 7.74 | 4.75 | 4.7 | 5.03 | 8.8 | 4.14 | 13.55 | 7.2 | 3.75 | 11.9 | 12.77 | 7.89 | 2.06 | 1.21 | 1.62 | – | – | –
7 | NNc1nncc2ccccc12 [HYDRALAZINE] | – | – | – | – | – | – | – | – | – | – | – | – | – | – | – | 72.4 | 35.3 | 75.1
8 | NS(=O)(=O)c1cc2c(cc1Cl)NCNS2(=O)=O [HYDROCHLOROTHIAZIDE] | – | – | – | – | – | – | – | – | – | – | – | – | – | – | – | 28.6 | 18 | 36.7
